Assay outcomes as filed in PubChem BioAssay.
NPY Y2 blocker = NPY-Y2 receptor antagonists, primary screen, cell-based; Neuropeptide Y receptor type 2 (Homo sapiens), P49146; NPY-Y2 expressing cells, antagonist mode; inhibition, % at 2.7 µM; actives 0.99% (n = 140,000); in the data active means inhibition above about 17%
Target sequence (P49146 whole entry, looked up): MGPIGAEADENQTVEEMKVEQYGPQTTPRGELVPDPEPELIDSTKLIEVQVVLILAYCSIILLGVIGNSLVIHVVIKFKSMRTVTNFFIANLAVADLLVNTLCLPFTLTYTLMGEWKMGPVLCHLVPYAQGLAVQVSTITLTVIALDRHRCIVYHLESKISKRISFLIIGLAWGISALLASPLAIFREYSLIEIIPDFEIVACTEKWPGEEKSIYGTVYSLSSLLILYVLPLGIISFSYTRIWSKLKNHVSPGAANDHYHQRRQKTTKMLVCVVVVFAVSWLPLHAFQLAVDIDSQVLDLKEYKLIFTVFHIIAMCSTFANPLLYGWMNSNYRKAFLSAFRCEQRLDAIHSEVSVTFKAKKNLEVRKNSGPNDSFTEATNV
NPY1 pot ag = NPY-Y1 receptor potentiators or agonists, primary screen, cell-based; Neuropeptide Y receptor type 1 (Homo sapiens), P25929; NPY-Y1 expressing cells, potentiator/agonist activation; activation, % at 3.6 µM; actives 0.37% (n = 220,000); in the data active means activation above about 33%, passing the limit was not always enough;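 further: cells stimulated with NPY at EC10 then isoproterenol at EC100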
S1P4 antag = S1P4 receptor antagonists, primary screen, cell-based | Sphingosine 1-phosphate receptor 4 (Homo sapiens), O95977 | S1P4-expressing cells, antagonist mode, reporter read-out | inhibition, % at 4.98 µM | actives 0.26% (n = 220,000); in the data active means inhibition above about 29%
NPY-Y1 antag = NPY-Y1 receptor antagonists, primary screen, cell-based | HEK293-CNG Y1 cells, membrane potential fluorescence; NPY at EC95, then isoproterenol | inhibition, % at 3.6 µM | actives 1% (n = 200,000) | AID 1040, 2008;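 active means inhibition above the campaign mean inhibition of all tested compounds plus 3 SD, cut at about 20% in these data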
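Benchmarks – high control isoproterenol alone, low control NPY with isoproterenol · Material – HEK293 Y1/CNG channel cell line · Times – dye 3 h, compound 60 min room temperature, stimulation 45 min · Probe or stimulus – NPY (25 nM), isoproterenol (1 µM), Ro 20-1724 (25 µM) · Evaluation – % inhibition of NPY effect · Signal – fluorescence, membrane potential probe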
NPY2 pot ag = NPY-Y2 potentiators or agonists, primary screen, cell-based; actives 0.45% (n = 220,000); cells expressing NPY-Y2, potentiator/agonist read-out; AID 1359, 2008; activation, % at 3.6 µM; in the data active means activation above about 27%;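 further: cells stimulated with NPY near EC25 plus isoproterenol at EC100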
S1P4 agonist = S1P4 receptor agonists, primary screen, cell-based. S1P4-expressing cell line, agonist reporter assay. activation, % at 4.98 µM. Sphingosine 1-phosphate receptor 4 (Homo sapiens), O95977. actives 0.35% (n = 220,000); in the data active means activation above about 11%
NPY-Y1 antag ct = NPY-Y1 receptor antagonists, selectivity check, counter-screen for NPY-Y2 antagonist project, cell-based | AID 1256, 2008 | shares compounds with NPY Y2 blocker | actives 19% (n = 710) | inhibition, % at 3.6 µM | cell-based NPY-Y1 antagonism counterscreen; in the data active means inhibition above about 20%;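 further: cells challenged with NPY then isoproterenol with cAMP sensed through a CNG channel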
NPY-Y2 ant conf = NPY-Y2 receptor antagonists, retest of hits, confirmation, HEK293-CNG cells, membrane potential fluorescence, triplicate; shares compounds with NPY Y2 blocker; actives 32% (n = 710); HEK293 NPY-Y2 CNG channel; inhibition, % at 2.8 µM; AID 1257, 2008;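 active means mean inhibition of triplicate wells above the hit cutoff set in the primary screen, cut at about 17% in these data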
A number is an active result; – = inactive; · = no result given. An excerpt weighted towards active compounds, which were near 2.4% of everything screened.

SMILES	NPY Y2 blocker	NPY1 pot ag	S1P4 antag	NPY-Y1 antag	NPY2 pot ag	S1P4 agonist	NPY-Y1 antag ct	NPY-Y2 ant conf
NS(=O)(=O)c1cccc(NC(=O)CSc2nnc(C3CC3)n2Cc2ccccc2)c1	·	–	–	·	–	–	·	·
Cc1cc(C)c(NC(=O)C2CCCN2C)c(C)c1 (configuration not stated)	–	–	–	–	–	–	·	·
COC(=O)c1ccc(CSc2nc3sc4c(c3c(=O)n2C)CCCC4)o1	18	–	–	–	–	–	–	19
CN1CCN(Cc2nc3ccccc3c(=O)n2Cc2nc(-c3ccccc3F)cs2)CC1	–	–	–	–	–	–	·	·
Cc1ccc(NC(=S)/N=C(\N)Nc2nc(C)c3cc(C)ccc3n2)c(C)c1	18	–	–	–	–	–	–	20
Cc1nc2ccccc2cc1OCc1ccc(Cl)cc1	19	–	–	–	–	–	22	17
O=C(Cc1ccccc1)Nn1cnc2ccccc21	25	–	–	–	–	–	–	–
Cc1ccccc1C1c2[nH]c3ccccc3c2CCN1Cc1cccn1-c1ncccn1 (configuration not stated)	·	–	–	·	–	–	·	·
Cc1cc(C(F)F)nn1CC(=O)NCc1ccc(Cl)cc1Cl	17	–	–	–	–	–	–	–
Cc1ccnc(NC(c2ccncc2)c2c(C)[nH]c3ccccc23)c1 (configuration not stated)	–	–	–	–	–	–	·	·
O=C(NCc1ccccn1)c1cc(-c2ccc(Cl)cc2)nc2ccccc12	27	–	–	–	–	–	–	–
Cc1ccc(C)c(Cn2nnc3c(=O)[nH]c(C(=O)NCC4CCCO4)nc32)c1 (configuration not stated)	–	–	–	–	–	–	·	·
Cc1ccc(OCc2nc(-c3ccccc3)no2)c(C)c1	–	–	–	–	–	–	·	·
Cc1ccc(-c2nnc3sc(C4COc5ccccc5O4)nn23)cc1 (configuration not stated)	18	–	–	–	–	–	–	–
Cc1cc(/C=C2/C(=N)N3C(c4ccccc4)=CSC3=NC2=O)c(C)n1-c1ccccc1	–	–	–	–	–	–	·	·
COC(=O)c1ccc(CSc2nc3ccccc3c(=O)n2-c2ccccc2)o1	18	–	–	–	–	–	–	47
CCOC(=O)C1CCCN(C(=O)c2ccc(Cl)cc2)C1 (configuration not stated)	·	–	–	–	–	–	·	·
Cc1nc(N2CCC(C)CC2)c2oc3ccccc3c2n1	19	–	–	–	–	–	–	36
C/C(=C\C(=O)c1ccncc1)Nc1ccccc1O	18	–	–	–	–	–	–	–
CCCn1nnc(NC(=O)C(C)Oc2ccc(Cl)cc2Cl)n1 (configuration not stated)	–	–	–	–	–	–	·	·
CC(COc1cccc2ccccc12)CN1CCN(C)CC1 (configuration not stated)	17	–	–	–	–	–	–	–
COc1ccc(C2(CNC(=O)c3cccc([N+](=O)[O-])c3)CCOCC2)cc1	17	–	–	–	–	–	–	–
COc1ccc(-c2nnc3sc(C(C)N4C(=O)c5ccccc5C4=O)nn23)cc1 (configuration not stated)	21	–	–	–	–	–	–	29
CN1CCC(Oc2ccccc2Sc2ccccc2)CC1	18	–	–	–	–	–	–	22
Cc1nnc(NC(=O)c2nn(CC(C)C)c(=O)c3ccccc23)s1	·	–	–	–	–	–	·	·
SMILES	NPY Y2 blocker	NPY1 pot ag	S1P4 antag	NPY-Y1 antag	NPY2 pot ag	S1P4 agonist	NPY-Y1 antag ct	NPY-Y2 ant conf
CC(/C=C/c1ccc2c(c1)OCO2)=N\NC(=O)C(O)c1ccccc1 (configuration not stated)	·	–	–	·	–	–	·	·
COC(=O)c1cc2c(ccn2-c2ccc(F)cc2)n1Cc1ccc(C#N)cc1	19	–	–	–	–	–	–	–
Cc1ccc(C(C)C)c(OCC(=O)Nc2ccccc2N2CCN(C)CC2)c1	–	–	–	–	–	–	·	·
N=c1c(C(=O)NCc2ccco2)cc2c(=O)n3ccccc3nc2n1CC1CCCO1 (configuration not stated)	–	–	–	–	–	–	·	·
Cc1ccc(NC(=O)c2ccccc2)cc1	–	–	–	–	–	–	·	·
CC(C)=C1C2CCC1C1C(=O)N(NC(=O)COc3ccc(C(C)(C)C)cc3)C(=O)C21 (configuration not stated)	–	–	–	–	–	–	·	·
O=C(CSc1nnnn1-c1ccc2c(c1)OCCO2)Nc1nc2c(s1)CCCC2	–	–	–	–	–	–	·	·
CCCc1cc(=O)[nH]c(SCC(=O)c2cc(C)n(C)c2C)n1	19	–	–	–	–	–	–	–
COc1ccc(-c2csc3ncnc(Cl)c23)cc1	·	–	–	–	–	–	·	·
O=C(NCC1CCCO1)c1nc2c(nnn2Cc2ccccc2Cl)c(=O)[nH]1 (configuration not stated)	18	–	–	–	–	–	–	–
N=c1n(Cc2ccccc2)c2ccccc2n1Cc1ccccc1	23	–	–	–	–	–	–	–
CCOC(=O)CSc1nc(-c2ccccc2)nc2ccc(C)cc12	·	–	–	–	–	–	·	·
Cc1ccc(NC(=S)NCc2ccc3c(c2)OCO3)c(C)c1	21	–	–	–	–	–	–	–
COC(=O)c1ccc(C)c(NS(=O)(=O)c2ccc(OC)cc2)c1	–	–	–	–	–	–	·	·
CCOC(=O)C(=CNc1ccc(Cl)cn1)C(=O)OCC	·	–	–	·	–	–	·	·
COCCCNC(=O)c1ccc2c(=O)n(Cc3ccc4c(c3)OCO4)c(=S)[nH]c2c1	–	–	–	–	–	–	·	·
O=C(c1ccco1)N(CCC(c1ccccc1)c1ccco1)Cc1ccccc1 (configuration not stated)	18	–	–	–	–	–	–	–
CCC(C)NC(=O)C1(C)CCC(=O)N1CCc1ccc(OC)c(OC)c1 (configuration not stated)	–	–	–	–	–	–	·	·
O=C(OCCN1C(=O)c2cccc3c(N4CCOCC4)ccc(c23)C1=O)c1cccc(Cl)c1	20	–	–	–	–	–	29	40
CC(=O)Nc1ccccc1O	–	–	–	–	–	–	·	·
O=c1c2ccccc2nc2c3ccccc3c(NCCN3CCOCC3)nn12	20	–	–	–	–	–	–	25
